Assay outcomes deposited in PubChem BioAssay by several laboratories.
NF-kB expr up – raises NF-kB expression in human neuronal cells | NF-kB reporter expression; hits give high values | 190,000 tested, 1.6% active | fold change at 12.5 µM; in the data active means fold change above about 3.3
STAT1 act-1 – STAT1 signaling activation; NIH 3T3 STAT1-luciferase reporter, IFN-gamma, luminescence; 100% = IFN-gamma alone, no compound; AID 932; activation (% of control), % at 5.5 µM; 200,000 tested, 2.6% active;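 active means activation above the screen-wide mean activation plus 3 SD, cut at about 130% in these data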;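 further: raw ratio to IFN-gamma control signal so 100% means no change and 0% no light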
APP 5'UTR act – APP 5'UTR luciferase reporter activation; 190,000 tested, 1% active; activation, % at 2 µM; SH-SY5Y APP 5'UTR luciferase reporter, luminescence; zero percent = DMSO vehicle wells; AID 1276;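 active means activation above a set limit, based on mean plus 3 SD of controls, cut at about 140% in these data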
STAT3 act-1 – activators of IL-6 induced STAT3 signaling; 190,000 tested, 0.91% active; activation (% of control), % at 5.6 µM; U3A cells, IL-6 STAT3-luciferase reporter, luminescence; 100% = signal with IL-6 EC80 alone;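 active means activation above the screen-wide mean of compound activation plus 3 SD, cut at about 130% in these data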;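 further: 0% = background luminescence of wells with medium and substrate only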
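Material: human STAT1-deficient U3A cells with stable STAT3-luciferase reporter / Probe or stimulus: IL-6 stimulus at 33 ng/mL final / Schedule: 1 h compound pre-exposure, 6 h IL-6 stimulation, 37 °C / Technique: luminescence / Read-out basis: percent of IL-6-only median luminescence / Control set: IL-6-only high control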
STAT3 blocker – STAT3 signaling inhibition. U3A cells, IL-6 STAT3-luciferase reporter, luminescence; host cell line lacks STAT1. inhibition, % at 5.5 µM. 190,000 tested, 0.89% active. AID 862;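 active means inhibition above the mean inhibition across all screened compounds plus 3 SD, cut at about 44% in these data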;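 further: 0% = DMSO only wells and 100% = 100 µM nifuroxazide control wells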
STAT1 blocker – reduces IFN-gamma driven STAT1 reporter signal. inhibition, % at 5.5 µM. NIH 3T3 STAT1-luciferase reporter, luminescence. 200,000 tested, 0.35% active;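 active means inhibition above a set limit, the mean inhibition across all tested compounds plus 3 SD, cut at about 34% in these data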;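 further: 0% = IFN-gamma with DMSO and 100% = IFN-gamma with 300 µM nifuroxazide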
STAT3 act-2 – confirmation of STAT3 signaling activators; potentiation (% of control), % at 5.7 µM; U3A STAT3-luciferase reporter, IL-6 potentiation, luminescence; U3A cells lack STAT1; 100 means same as IL-6 alone; shares compounds with STAT3 act-1; 1,200 tested, 64% active; AID 1267;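 active means percent activation of the STAT3 luciferase reporter above a set limit taken from the earlier primary screen, cut at about 130% in these data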;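 further: 0% = background signal of medium plus substrate and 100% = median of IL-6 with DMSO wells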
NFkB act 2 – activates NF-kappaB, counter-screen to STAT3 activators | shares compounds with STAT3 act-1 | human cells, NF-kappaB reporter activation | activation (% of control), % at 5.7 µM | 1,200 tested, 11% active | AID 1309; in the data active means activation above about 120%;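 further: reporter induced by TNF-alpha stimulation; 100% = median of stimulated DMSO wells and 0% = no signal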
STAT1 act-2 – STAT1 activation in STAT3 activator counter-screen | 1,200 tested, 13% active | activation (% of control), % at 5.7 µM | shares compounds with STAT3 act-1 | NIH 3T3 STAT1-luciferase reporter, IFN-gamma, luminescence;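 active means activation above the solvent-only control well mean plus 3 SD, set per screening run, cut at about 120% in these data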;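 further: 100% = IFN-gamma with DMSO median signal so 100% means no change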
* hit, by the source's call; . = no result shown. Hits are enriched below; roughly 4.9% of the tested compounds scored in any of these assays.

SMILES | NF-kB expr up | STAT1 act-1 | APP 5'UTR act | STAT3 act-1 | STAT3 blocker | STAT1 blocker | STAT3 act-2 | NFkB act 2 | STAT1 act-2
CCCCCCn1c(Br)nc2c1c(=O)n(C)c(=O)n2C | 0.89 | 96 | 24 | 96 | 7 | 5 | . | . | .
N#CC1=C(N)n2c(s/c(=C\c3ccco3)c2=O)=C(C#N)C1c1ccco1 (centres undefined) | 0.84 | 94 | -12 | 171* | -79 | 6 | 170* | 103 | 97
CCSc1nc2ccccc2[nH]1 | 1 | 99 | 6 | 106 | -4 | 1 | . | . | .
O=C(O)C(Cc1c[nH]c2ccccc12)N1Cc2ccccc2C1=O (centres undefined) | . | 110 | -9 | 143* | -44 | -12 | 137* | 114 | 114
O=C(NNc1c2ccccc2nc2ccccc12)c1cccc(O)c1 | 0.3 | 97 | 2 | 94 | 7 | 3 | . | . | .
COc1cc(NS(=O)(=O)c2ccc(N/C=C(\C=O)c3nc4ccccc4o3)cc2)nc(OC)n1 | 1 | 93 | 4 | 147* | -54 | 7 | 136* | 104 | 95
CC1CC(C)CN(C(=O)CSC2=Nc3ccccc3C3=NC(Cc4c[nH]c5ccccc45)C(=O)N23)C1 (centres undefined) | 1 | 108 | 0 | 140* | -48 | -8 | 129 | 105 | 109
O=C1C2=C(Nc3ccccc3SC2c2ccco2)c2ccccc21 (centres undefined) | 1 | 105 | 21 | 137* | -36 | -6 | 125 | 102 | 105
Cn1c(SCC(=O)Nc2ccc3cn[nH]c3c2)nnc1-c1cnccn1 | 0.92 | 99 | -9 | 145* | -50 | 3 | 146* | 100 | 99
Cc1cc(C(F)(F)F)nc(-n2cc(-c3cccc(N)c3)nn2)n1 | 1 | 105 | 2 | 87 | 25 | -7 | . | . | .
CCOc1ccc(C(=O)c2cc([N+](=O)[O-])ccc2N2CCOCC2)cc1 | 3.6* | 122 | -94 | 166* | -68 | -25 | 127 | 165* | 132*
O=C(NC(=S)Nc1ccccc1N1CCCC1)c1ccc(F)cc1 | 1.1 | 91 | -5 | 145* | -39 | 8 | 149* | 104 | 91
COc1ccc(C(=O)c2cc([N+](=O)[O-])ccc2N2CCOCC2)cc1 | 3.4* | 118 | -93 | 163* | -74 | -20 | 125 | 172* | 141*
COc1ccc(C(=O)n2nc(C)cc2Nc2ccccc2)cc1 | 2.7 | 122 | 4 | 167* | -70 | -24 | 153* | 119 | 136*
Cn1nc(-c2ccc(Cl)cc2)c2cc(C(=O)NCC3CCCO3)sc21 (centres undefined) | 0.57 | 90 | -8 | 167* | -77 | 11 | 147* | 102 | 92
CCN(CC)c1cc(CS(=O)c2ccccc2)nc(-c2ccccc2)n1 (centres undefined) | . | 96 | . | 107 | -2 | 4 | . | . | .
COc1cccc(-n2c(SCC(N)=O)nc3c([nH]c4ccccc43)c2=O)c1 | 1.2 | 94 | 10 | 143* | -43 | 6 | 158* | 107 | 97
COc1cccc(CC2(CO)CCCN(Cc3cc4ccccc4[nH]3)C2)c1 (centres undefined) | 0.95 | 89 | 6 | 148* | -50 | 11 | 145* | 100 | 89
COc1ccccc1-c1cc(-c2cc(Cl)ccc2O)n[nH]1 | 1.3 | 100 | 24 | 117 | -15 | 0 | . | . | .
O=C(CSc1nnc2c(n1)[nH]c1ccccc12)Nc1ccc(S(=O)(=O)Nc2ncccn2)cc1 | 0.99 | 93 | 7 | 97 | 5 | 6 | . | . | .
CC(C)c1onc(C(=O)NC2CCCC2)c1[N+](=O)[O-] | 0.87 | 100 | 2 | 93 | 15 | -1 | . | . | .
O=[N+]([O-])c1ccc(S(=O)(=O)N/N=C/c2ccco2)cc1 | 1 | 102 | 13 | 102 | 2 | -4 | . | . | .
O=C1C(Cl)=C(N2CCN(c3ccccc3[N+](=O)[O-])CC2)C(=O)c2ccccc21 | 0.52 | 103 | -18 | 145* | -52 | -4 | 135* | 110 | 94
CC(=O)Nc1cc(C)nn1-c1nc2ccccc2s1 | 0.4 | 116 | 73 | 148* | -44 | -16 | 181* | 122* | 144*
CC(C)CC(=O)Nc1ccc(C(=O)NN2C(=O)c3ccccc3C2=O)cc1 | 1.3 | 100 | 17 | 104 | 0 | 0 | . | . | .
SMILES | NF-kB expr up | STAT1 act-1 | APP 5'UTR act | STAT3 act-1 | STAT3 blocker | STAT1 blocker | STAT3 act-2 | NFkB act 2 | STAT1 act-2
O=C(c1ccc(NC(=S)NCc2ccco2)cc1)N1CCCCC1 | 1 | 98 | 10 | 100 | 7 | 2 | . | . | .
CCOC(=O)c1cccc(NC(=O)C2(S(=O)(=O)c3ccc(Cl)cc3)CC2)c1 | 0.87 | 95 | 23 | 104 | -7 | 8 | . | . | .
COc1ccc(-n2nnnc2SCc2nc3ccccc3s2)cc1 | 2.5 | 120 | 58 | 146* | -49 | -22 | 138* | 125* | 142*
O=C(O)c1cc2c(s1)-c1ccccc1OC2 | 1 | 98 | 20 | 108 | -2 | 3 | . | . | .
O=c1cc(-c2ccccc2)nc2n1Cc1ccccc1-2 | 0.74 | 107 | -4 | 155* | -66 | -15 | 133* | 114 | 118
Cc1cc(C)c2sc(N)nc2c1 | 0.97 | 93 | 24 | 94 | 11 | 6 | . | . | .
Cc1ccc(C2=NN(S(C)(=O)=O)C(c3ccc4nccnc4c3)C2)cc1 (centres undefined) | 2 | 123 | 17 | 103 | -6 | -22 | . | . | .
CN(C)S(=O)(=O)N1CCc2ccccc21 | 1.1 | 100 | -10 | 146* | -54 | -2 | 133 | 102 | 101
N#C/C(=C\Nc1ccc2cn[nH]c2c1)c1nc(-c2ccc(Cl)cc2)cs1 | 1.1 | 91 | 12 | 148* | -56 | 8 | 115 | 99 | 90
Cc1nnc(NC(=O)c2oc3c(ccc4ccccc43)c2C)s1 | 1 | 107 | 0 | 150* | -59 | -8 | 146* | 106 | 102
CCOC(=O)c1[nH]c2ccccc2c1NC(=O)CC(C)(C)C | 0.95 | 74 | -5 | 164* | -73 | 28 | 159* | 106 | 89
O=C(Nc1c(C(=O)O)[nH]c2ccccc12)NC1CCCCC1 | 0.97 | 98 | 3 | 164* | -76 | 2 | 159* | 106 | 106
Cc1ccc2nc(SCC(=O)N/N=C/c3ccco3)cc(C)c2c1 | 0.63 | 91 | 21 | 88 | 16 | 9 | . | . | .
